For three compounds, MIC results are on record in ChEMBL document CHEMBL1157144, “Novel 16-membered macrolides modified at C-12 and C-13 positions of midecamycin A1 and miokamycin. Part 1: Synthesis and evaluation of 12,13-carbamate and 12-arylalkylamino-13-hydroxy analogues” (2008).

What all share (type): functional
Experiment [1] concerns Streptococcus pneumoniae. In words: Antibacterial activity against ermB-inducible resistant Streptococcus pneumoniae after 20 hrs by agar dilution method. A digest of the protocol: (§1)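 Agar dilution MIC. Streptococcal strains were pre-cultured on blood agar plates. A 5 µl portion of a cell suspension of about 10^6 CFU/ml was inoculated onto Sensitivity disk agar supplemented with 5% horse blood. Plates were incubated at 37 °C for 20 h, then MIC was read.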
On the technique in general: In agar dilution the substance is mixed into plates at graded concentrations.

Experiment [2] has as its system Moraxella catarrhalis. In words: Antibacterial activity against standard Moraxella catarrhalis after 20 hrs by agar dilution method. A digest of the protocol:
(§2)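 MIC by agar dilution. Strains grown on blood agar plates for seed culture. About 5 µl of a suspension of roughly 10^6 CFU/ml spotted onto Sensitivity disk agar with 5% horse blood. Plates incubated at 37 °C for 20 h, then MIC read.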

Experiment [3] relates to Streptococcus pyogenes. In words: Antibacterial activity against standard Streptococcus pyogenes after 20 hrs by agar dilution method. A digest of the protocol:
as §2

Experiment [4] deals with Staphylococcus aureus. In words: Antibacterial activity against susceptible Staphylococcus aureus after 20 hrs by agar dilution method. A digest of the protocol:
(§3)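 Agar dilution MIC. The inoculum came from a seed culture in Sensitivity test broth. A 5 µl portion of a cell suspension of about 10^6 CFU/ml was inoculated onto Sensitivity disk agar supplemented with 5% horse blood. Plates were incubated at 37 °C for 20 h, then MIC was read.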

Experiment [5] concerns Haemophilus influenzae. In words: Antibacterial activity against standard Haemophilus influenzae after 20 hrs by agar dilution method. A digest of the protocol: as §2
Experiment [6] concerns Staphylococcus aureus. In words: Antibacterial activity against ermA-constitutive resistant Staphylococcus aureus after 20 hrs by agar dilution method. A digest of the protocol:
as §3

Experiment [7] has as its system Staphylococcus aureus. The experiment can be described thus: Antibacterial activity against standard Staphylococcus aureus after 20 hrs by agar dilution method. A digest of the protocol:
as §3

The subject of experiment [8] is Staphylococcus aureus. The experiment can be described thus: Antibacterial activity against ermB-inducible resistant Staphylococcus aureus after 20 hrs by agar dilution method. A digest of the protocol: as §3
In experiment [9] the test system is Staphylococcus aureus. In words: Antibacterial activity against ermC-inducible resistant Staphylococcus aureus after 20 hrs by agar dilution method. A digest of the protocol: as §3
For experiment [10], the system named is Streptococcus pyogenes. The experiment can be described thus: Antibacterial activity against mefE efflux-resistant Streptococcus pyogenes after 20 hrs by agar dilution method. A digest of the protocol:
as §1

In experiment [11] the test system is Streptococcus pyogenes. In words: Antibacterial activity against ermB-constitutive resistant Streptococcus pyogenes after 20 hrs by agar dilution method. A digest of the protocol: as §1
In experiment [12] the test system is Haemophilus influenzae. In words: Antibacterial activity against susceptible Haemophilus influenzae after 20 hrs by agar dilution method. A digest of the protocol: as §2
In experiment [13] the test system is Streptococcus pneumoniae. The experiment can be described thus: Antibacterial activity against susceptible Streptococcus pneumoniae after 20 hrs by agar dilution method. A digest of the protocol:
as §2

Experiment [14] has as its system Streptococcus pneumoniae. In words: Antibacterial activity against mefE efflux-resistant Streptococcus pneumoniae after 20 hrs by agar dilution method. A digest of the protocol:
as §1

Experiment [15] concerns Streptococcus pneumoniae. The experiment can be described thus: Antibacterial activity against ermB-constitutive resistant Streptococcus pneumoniae after 20 hrs by agar dilution method. A digest of the protocol:
as §1

≈ marks a conversion by molar mass, not a printed value. Bounds are passed on as bounds.

For the compound `CCC(=O)O[C@@H]1CC(=O)O[C@H](C)C[C@H](O)[C@H](N(C)CCCc2ccccc2)/C=C/[C@H](OC(C)=O)[C@H](C)C[C@H](CC=O)[C@H](O[C@@H]2O[C@H](C)[C@@H](O)[C@H](N(C)C)[C@H]2O)[C@H]1OC`, the MIC in experiment [1] is more than 100 µg/mL; in [2], 0.025 µg/mL (≈ 0.0305 µM); in experiment [3], 0.39 µg/mL (≈ 0.475 µM); in experiment [4] it was 0.78 µg/mL (≈ 0.95 µM); in experiment [5] it was 0.39 µg/mL (≈ 0.475 µM); in [6], more than 100 µg/mL. Besides, the MIC in experiment [7] is 0.39 µg/mL (≈ 0.475 µM); in experiment [8] it was 1.56 µg/mL (≈ 1.9 µM); in experiment [9], 1.56 µg/mL (≈ 1.9 µM); in experiment [10], 0.78 µg/mL (≈ 0.95 µM); in experiment [11], more than 100 µg/mL; in experiment [12] it was 3.13 µg/mL (≈ 3.81 µM). Also, the MIC is 0.2 µg/mL (≈ 0.244 µM) in experiment [13], 0.39 µg/mL (≈ 0.475 µM) in experiment [14] and more than 100 µg/mL in experiment [15].

For `CCC(=O)O[C@@H]1CC(=O)O[C@H](C)C[C@H](O)[C@H](N(C)CCCc2cccc3ccccc23)/C=C/[C@H](OC(C)=O)[C@H](C)C[C@H](CC=O)[C@H](O[C@@H]2O[C@H](C)[C@@H](O)[C@H](N(C)C)[C@H]2O)[C@H]1OC`, the MIC is 100 µg/mL (≈ 115 µM) in [1]; 0.025 µg/mL (≈ 0.0287 µM) in experiment [2]; 0.1 µg/mL (≈ 0.115 µM) in [3]; 0.78 µg/mL (≈ 0.895 µM) in experiment [4]; 0.78 µg/mL (≈ 0.895 µM) in experiment [5]; more than 100 µg/mL in [6]. In addition, the MIC in [7] is 0.39 µg/mL (≈ 0.448 µM); in experiment [8], 0.78 µg/mL (≈ 0.895 µM); in experiment [9], 0.78 µg/mL (≈ 0.895 µM); in experiment [10], 0.39 µg/mL (≈ 0.448 µM); in experiment [11], more than 100 µg/mL; in experiment [12], 3.13 µg/mL (≈ 3.59 µM). Moreover, the MIC in experiment [13] was 0.025 µg/mL (≈ 0.0287 µM); in experiment [14], 0.1 µg/mL (≈ 0.115 µM); in experiment [15], more than 100 µg/mL.

For the compound `CCC(=O)O[C@@H]1CC(=O)O[C@H](C)C/C=C/C=C/[C@H](OC(C)=O)[C@H](C)C[C@H](CC=O)[C@H](O[C@@H]2O[C@H](C)[C@@H](O[C@H]3C[C@@](C)(OC(C)=O)[C@@H](OC(=O)CC)[C@H](C)O3)[C@H](N(C)C)[C@H]2O)[C@H]1OC` [MIOCAMYCIN], the MIC was 6.25 µg/mL (≈ 6.96 µM) in experiment [1]; 0.78 µg/mL (≈ 0.869 µM) in experiment [2]; 0.1 µg/mL (≈ 0.111 µM) in experiment [3]; 0.78 µg/mL (≈ 0.869 µM) in experiment [4]; 3.13 µg/mL (≈ 3.49 µM) in experiment [5]; more than 100 µg/mL in experiment [6]. In addition, the MIC in experiment [7] was 0.2 µg/mL (≈ 0.223 µM); in [8] it was 1.56 µg/mL (≈ 1.74 µM); in experiment [9] it was 0.78 µg/mL (≈ 0.869 µM); in experiment [10], 0.2 µg/mL (≈ 0.223 µM); in [11] it was more than 100 µg/mL; in [12], 25 µg/mL (≈ 27.8 µM). Further, the figures for the MIC in experiment [13], in experiment [14] and in [15] were 0.1 µg/mL (≈ 0.111 µM), 0.2 µg/mL (≈ 0.223 µM) and more than 100 µg/mL, respectively.
